Assay results: ChEMBL document CHEMBL1143728, “Anti-inflammatory benzenoids from Antrodia camphorata” (J Nat Prod, 2007)

Test system: Neutrophil
Assay: Inhibition of fMLP-induced superoxide production in human neutrophils
Type: functional, cell-based
Method in brief: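 Neutrophils from venous blood of healthy volunteers (20-35 years), isolated by double-gradient Ficoll-Hypaque centrifugation with hypotonic lysis of red cells. Cells at 1 × 10⁶ cells/mL preincubated with test agent (100 µmol/L) 5 min at 37 °C, then stimulated with fMLP (1 µmol/L) in presence of ferricytochrome c (0.5 mg/mL). Extracellular superoxide read continuously by ferricytochrome c reduction at 550 nm. Inhibition % = [(control−resting)−(compound−resting)]/(control−resting) × 100. Three independent experiments, SEM; ibuprofen positive control.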

Compound | IC50
COc1cc(C)c(OC)c2c1OCO2 | 26.1 µM
COc1c(C)c(-c2c(C)c(OC)c3c(c2OC)OCO3)c(OC)c2c1OCO2 | > 100 µM
C[C@H]1[C@H](O)CC[C@@H]2[C@]1(C)CC[C@H]1[C@@]2(C)CC[C@@]2(C)[C@@H]3CC(C)(C)CC[C@]3(C)CC[C@]12C | > 100 µM
COc1cc(C(=O)Cl)c(OC)c(OC)c1OC | > 100 µM
C=C(CC[C@@H](C)[C@H]1CC[C@H]2C3=C(C(=O)C[C@]12C)[C@@]1(C)CCC(=O)[C@@H](C)[C@@H]1CC3=O)[C@H](C)C(=O)O [ANTCIN B] | 9.82 µM
C=C(CC[C@@H](C)[C@H]1CC[C@H]2C3=C(C(=O)C[C@]12C)[C@@]1(C)CCC(=O)[C@@H](C)[C@@H]1CC3)[C@H](C)C(=O)O [ANTICIN A] | 8.55 µM
C=C(C)C#Cc1c(OC)cc(OC)c(OC)c1C [ANTROCAMPHIN A] | 9.33 µM
COc1cc(OC)c(OC)c(C)c1C#CC(C)=O [ANTROCAMPHIN B] | > 100 µM
COc1cc(OC)c(OC)c(C)c1C#C[C@@]1(C)OC(=O)O[C@@]1(C)C#Cc1c(OC)cc(OC)c(OC)c1C [ANTRODIOXOLANONE] | > 100 µM
C=C(CC[C@@H](C(=O)O)[C@H]1CC[C@@]2(C)C3=CC[C@H]4C(C)(C)[C@@H](O)CC[C@]4(C)C3=CC[C@]12C)C(C)C [DEHYDROEBURICOIC ACID] | 77.5 µM
CC(C)Cc1ccc(C(C)C(=O)O)cc1 (configuration not stated) [IBUPROFEN] | 27.5 µM
c1cc2c(cc1[C@H]1OC[C@H]3[C@@H]1CO[C@@H]3c1ccc3c(c1)OCO3)OCO2 [SESAMIN] | 90.2 µM
